Test results as given in PMC6045484 (ACS Omega, 2018).
Values after ≈ are worked out from the molar mass of the structure shown.

How the values were obtained:
P. falciparum (W2) = test: in vitro antimalarial activity, plasmodial LDH; format: cell-based, Plasmodium falciparum; details: Plasmodium falciparum, W2, 72 h, read-out: P. falciparum (W2) IC50, CQ-resistant W2 strain, 72 h
How it was run: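 P. falciparum-infected erythrocytes (2% parasitemia, 2% hematocrit) in RPMI 1640 with 10% human serum and 60 μg/mL amikacin. Exposed to test compound dilutions for 72 h at 37 °C under 90% N2/5% O2/5% CO2. LDH measured with Malstat reagent (30 min, room temperature), then NBT/PES for 1 h in the dark, stopped with 5% acetic acid, read at 650 nm. IC50 from dose-response curves.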

A. fumigatus ATCC 90906 = test: in vitro antifungal activity; format: cell-based, Aspergillus fumigatus; details: Aspergillus fumigatus; for IC50: ATCC90906, read-out: A. fumigatus IC50; for MFC: ATCC90906, read-out: A. fumigatus MFC; for MIC: ATCC90906, read-out: A. fumigatus MIC
How it was run: (§1)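 Modified NCCLS broth method in Sabouraud dextrose. Inoculum set by OD630 to 1.5 × 10^3 CFU/mL. Test compound serially diluted in 20% DMSO/saline, duplicate wells, up to 20 μg/mL. Incubated 70–74 h at 35 °C; 530 nm read before and after. IC50 is 50% growth inhibition; MIC is no detectable growth. MFC from clear wells subcultured on agar. Amphotericin B control.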

P. falciparum (D6) = test: in vitro antimalarial activity, plasmodial LDH; format: cell-based, Plasmodium falciparum; details: Plasmodium falciparum, D6, 72 h, read-out: P. falciparum (D6) IC50
C. neoformans ATCC90113 = test: in vitro antifungal activity; format: cell-based, Cryptococcus neoformans; details: Cryptococcus neoformans; for IC50: ATCC90113, read-out: C. neoformans IC50; for MFC: ATCC90113, read-out: C. neoformans MFC; for MIC: ATCC90113, read-out: C. neoformans MIC
How it was run: as §1

[1] = tested on: SK-MEL, KB, BT-549, SK-OV-3, VERO and LLC-PK1 cells; test: cytotoxicity, neutral red uptake assay; format: cell-based, mammalian; details: highest test concentration 4760 ng/mL
How it was run: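 Cells seeded at 25 000/well and allowed 24 h to reach confluence. Test compound was then added and incubated 48 h. Viable cells were counted by a modified neutral red uptake method. The panel was four human cancer lines and two noncancerous mammalian kidney lines. Doxorubicin served as positive control and DMSO as negative control.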

C. albicans ATCC90028 = test: in vitro antifungal activity; format: cell-based, Candida albicans; details: Candida albicans; for IC50: ATCC90028, read-out: C. albicans IC50; for MFC: ATCC90028, read-out: C. albicans MFC; for MIC: ATCC90028, read-out: C. albicans MIC
How it was run: as §1

[2] = tested on: L. donovani promastigotes; test: in vitro antileishmanial activity, alamarBlue assay; format: cell-based, Leishmania donovani; details: Leishmania donovani, 48 h; for IC50: read-out: L. donovani IC50, promastigotes, 48 h; for IC90: read-out: L. donovani IC90, promastigotes, 48 h
SA (ATCC29213) = test: in vitro antibacterial activity; format: cell-based; details: Staphylococcus aureus; for IC50: ATCC29213, read-out: IC50 (concentration that affords 50% growth inhibition), SA; for MBC: ATCC29213, read-out: MBC (minimum bactericidal concentration), SA; for MIC: ATCC29213, read-out: MIC, SA
How it was run: (§2)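 Test compound serially diluted in 20% DMSO/saline and plated in duplicate, up to 20 μg/mL. Inoculum in cation-adjusted Mueller–Hinton broth, pH 7.3, set by OD630 to 5 × 10^5 CFU/mL. Incubated 16–20 h at 35 °C; 530 nm read before and after. IC50 is 50% growth inhibition; MIC is no detectable growth. MBC from clear wells subcultured on agar. Ciprofloxacin control.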

MRSA (ATCC33591) = test: in vitro antibacterial activity; format: cell-based, methicillin-resistant Staphylococcus aureus; details: Staphylococcus aureus, ATCC33591|MRSA, read-out: MIC, MRSA
How it was run: as §2

[3] = tested on: M. intracellulare (ATCC23068); test: in vitro antibacterial activity, modified alamarBlue procedure; format: cell-based, Mycobacterium intracellulare; details: Mycobacterium intracellulare; for IC50: ATCC23068, read-out: IC50 (concentration that affords 50% growth inhibition), M. intracellulare; for MBC: ATCC23068, read-out: MBC (minimum bactericidal concentration), M. intracellulare; for MIC: ATCC23068, read-out: MIC, M. intracellulare
How it was run: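 Modified alamarBlue microplate method. Test compound serially diluted in 20% DMSO/saline, duplicate wells, up to 20 μg/mL. Inoculum 2.0 × 10^6 CFU/mL in Middlebrook 7H9 with OADC, pH 7.3, containing 5% alamarBlue. Incubated 70–74 h at 37 °C, 10% CO2; fluorescence 544ex/590em read before and after. MIC: no blue-to-pink change. MBC by subculturing blue wells on agar. Ciprofloxacin control.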

| SMILES | IC50 (P. falciparum (W2)) [µg/mL] | IC50 (A. fumigatus ATCC 90906) [µg/mL] | MFC (A. fumigatus ATCC 90906) [µg/mL] | MIC (A. fumigatus ATCC 90906) [µg/mL] | IC50 (P. falciparum (D6)) [µg/mL] | IC50 (C. neoformans ATCC90113) [µg/mL] | MFC (C. neoformans ATCC90113) [µg/mL] | MIC (C. neoformans ATCC90113) [µg/mL] | cytotoxicity CTX [1] | IC50 (C. albicans ATCC90028) [µg/mL] | MFC (C. albicans ATCC90028) [µg/mL] | MIC (C. albicans ATCC90028) [µg/mL] | IC50 [2] [µg/mL] | IC90 [2] [µg/mL] | IC50 (SA (ATCC29213)) [µg/mL] | MBC (SA (ATCC29213)) [µg/mL] | MIC (SA (ATCC29213)) [µg/mL] | MIC (MRSA (ATCC33591)) [µg/mL] | IC50 [3] [µg/mL] | MBC [3] [µg/mL] | further results |
| --- | --- | --- | --- | --- | --- | --- | --- | --- | --- | --- | --- | --- | --- | --- | --- | --- | --- | --- | --- | --- | --- |
| COc1cc(NC(C)CCCN)c2nc(C(C)(C)C)ccc2c1Oc1ccc(Cl)c(Cl)c1 (stereo not drawn) [compound 55, N^4-(2-tert-Butyl-5-(3,4-dichlorophenoxy)-6-methoxyquinolin-8-yl)pentane-1,4-diamine] | 0.13 (≈ 0.273 µM) | > 20 | > 20 | > 20 | 0.14 (≈ 0.294 µM) | 3.18 (≈ 6.67 µM) | 5 (≈ 10.5 µM) | 5 (≈ 10.5 µM) | NC (NC, not cytotoxic up to 4760 ng/mL (4.76 μg/mL)) | > 20 | > 20 | > 20 | 11 (≈ 23.1 µM) | > 40 | 5.96 (≈ 12.5 µM) | 10 (≈ 21 µM) | 10 (≈ 21 µM) | 10 (≈ 21 µM) | 9.51 (≈ 20 µM) | 20 (≈ 42 µM) | MIC [3]: 20 µg/mL (≈ 42 µM) |
| CCCCCOc1c(OC)cc(NC(C)CCCNC(=O)C(N)CCCNC(=N)N)c2nc(C(C)(C)C)ccc12 (stereo not drawn) [compound 94, 2-Amino-N-(4-(2-tert-butyl-6-methoxy-5-(pentyloxy)quinolin-8-ylamino)pentyl)-5-guanidinopentanamide] | 4 (≈ 7.17 µM) | > 20 | > 20 | > 20 | 4.76 (≈ 8.53 µM) | 1.41 (≈ 2.53 µM) | 2.5 (≈ 4.48 µM) | 2.5 (≈ 4.48 µM) | NC (NC, not cytotoxic up to 4760 ng/mL (4.76 μg/mL)) | 18.6 (≈ 33.4 µM) | 20 (≈ 35.9 µM) | 20 (≈ 35.9 µM) | 18 (≈ 32.3 µM) | 32 (≈ 57.4 µM) | 5.85 (≈ 10.5 µM) | 20 (≈ 35.9 µM) | 10 (≈ 17.9 µM) | 10 (≈ 17.9 µM) | 11.2 (≈ 20.1 µM) | 20 (≈ 35.9 µM) | MIC [3]: 20 µg/mL (≈ 35.9 µM) |
| CCCCCOc1c(OC)cc(NC(C)CCCNC(=O)C(N)CC(C)C)c2nc(C(C)(C)C)ccc12 (stereo not drawn) [compound 95, 2-Amino-N-(4-(2-tert-butyl-6-methoxy-5-(pentyloxy)quinolin-8-ylamino)pentyl)-4-methylpentanamide] | 2.3 (≈ 4.47 µM) | > 20 | > 20 | > 20 | 3.5 (≈ 6.8 µM) | 1.68 (≈ 3.26 µM) | 2.5 (≈ 4.86 µM) | 2.5 (≈ 4.86 µM) | NC (NC, not cytotoxic up to 4760 ng/mL (4.76 μg/mL)) | 18.4 (≈ 35.8 µM) | > 20 | > 20 | 3.5 (≈ 6.8 µM) | 6.5 (≈ 12.6 µM) | 2.56 (≈ 4.97 µM) | 5 (≈ 9.71 µM) | 5 (≈ 9.71 µM) | 10 (≈ 19.4 µM) | 12.6 (≈ 24.4 µM) | 20 (≈ 38.9 µM) | MIC [3]: 20 µg/mL (≈ 38.9 µM) |
| CCCCCOc1c(OC)cc(NC(C)CCCNC(=O)C(N)C(C)CC)c2nc(C(C)(C)C)ccc12 (stereo not drawn) [compound 96, 2-Amino-N-(4-(2-tert-butyl-6-methoxy-5-(pentyloxy)quinolin-8-ylamino)pentyl)-3-methylpentanamide] | > 4.76 | > 20 | > 20 | > 20 | > 4.76 | 4.95 (≈ 9.62 µM) | 10 (≈ 19.4 µM) | 10 (≈ 19.4 µM) | NC (NC, not cytotoxic up to 4760 ng/mL (4.76 μg/mL)) | > 20 | > 20 | > 20 | 8.65 (≈ 16.8 µM) | 32.6 (≈ 63.4 µM) | 5.35 (≈ 10.4 µM) | 20 (≈ 38.9 µM) | 10 (≈ 19.4 µM) | 10 (≈ 19.4 µM) | 12.2 (≈ 23.7 µM) | 20 (≈ 38.9 µM) | MIC [3]: 20 µg/mL (≈ 38.9 µM) |
| CCCCCOc1c(OC)cc(NC(C)CCCNC(=O)C(N)Cc2ccccc2)c2nc(C(C)(C)C)ccc12 (stereo not drawn) [compound 97, 2-Amino-N-(4-(2-tert-butyl-6-methoxy-5-(pentyloxy)quinolin-8-ylamino)pentyl)-3-phenylpropanamide] | 1.3 (≈ 2.37 µM) | > 20 | > 20 | > 20 | 2.5 (≈ 4.56 µM) | 2.29 (≈ 4.17 µM) | 2.5 (≈ 4.56 µM) | 2.5 (≈ 4.56 µM) | NC (NC, not cytotoxic up to 4760 ng/mL (4.76 μg/mL)) | > 20 | > 20 | > 20 | 4 (≈ 7.29 µM) | 6.5 (≈ 11.8 µM) | 5.81 (≈ 10.6 µM) | > 20 | 10 (≈ 18.2 µM) | 20 (≈ 36.4 µM) | 14.9 (≈ 27.2 µM) | > 20 | MIC [3]: > 20 µg/mL |
| CCCCCOc1c(OC)cc(NC(C)CCCNC(=O)C(N)Cc2cc3ccccc3[nH]2)c2nc(C(C)(C)C)ccc12 (stereo not drawn) [compound 98, 2-Amino-N-(4-(2-tert-butyl-6-methoxy-5-(pentyloxy)quinolin-8-ylamino)pentyl)-3-(1H-indol-2-yl)propanamide] | > 4.76 | > 20 | > 20 | > 20 | > 4.76 | 1.21 (≈ 2.06 µM) | 2.5 (≈ 4.25 µM) | 2.5 (≈ 4.25 µM) | NC (NC, not cytotoxic up to 4760 ng/mL (4.76 μg/mL)) | 18.8 (≈ 31.9 µM) | > 20 | > 20 | 1.81 (≈ 3.08 µM) | 2.93 (≈ 4.98 µM) | 1.95 (≈ 3.32 µM) | 10 (≈ 17 µM) | 5 (≈ 8.51 µM) | 5 (≈ 8.51 µM) | 8.47 (≈ 14.4 µM) | 20 (≈ 34 µM) | MIC [3]: 10 µg/mL (≈ 17 µM) |
